# Screens deposited in PubChem BioAssay by several laboratories.
# The list is not random: actives were taken first. Their share in the collection is about 2.1%.
# Mot1-301 SUMO: blocks SUMOylation pathway, rescuing yeast Mot1-301 growth; S. cerevisiae Mot1-301 growth rescue, ATP luminescence, 38.5C; percent above DMSO median, 100 means doubled; growth rescue, % at 18.8 µM; actives 1% (n = 320,000); AID 2716;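 active means every valid replicate shows activation above 250% relative to neutral control wells; inactive means the rest, any valid replicate at or below 250%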;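 further: OY570 slx delta 5 strain wells were the positive control but not used for scaling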
# ARNT-TACC3 inh: disruptors of human ARNT/TACC3 interaction. Q9Y6A5. AlphaScreen His-ARNT PAS-B/GST-TACC3 binding, luminescence; TACC3 fragment carries E629A point mutation. inhibition, % at 9.99 µM. actives 0.66% (n = 390,000). AID 623870;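 active means mean inhibition of replicates at least 50% and at least half of replicates each reaching 50%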;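 further: 0% = complete ARNT plus TACC3 wells and 100% = ARNT alone without TACC3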
# Cardiac RTF inh: cardiac RTF calcium desensitization. P19429+P45379. IANBD-labeled cardiac RTF, Ca2+ fluorescence. inhibition, % at 7.15 µM. actives 0.12% (n = 340,000). AID 493244;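 active means inhibition above the mean inhibition of all tested compounds plus 3 SD, cut at about 17% in these data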;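 further: assay run at fixed EC70 calcium of 1.6 mM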
# RTF Ca sens act: increases calcium sensitivity of human cardiac regulated thin filaments; actives 0.24% (n = 340,000); AID 493008; P19429+P45379; activation, % at 7.2 µM; IANBD-labeled TnC RTF fluorescence at EC20 calcium; 0% EC20 calcium, 100% full calcium;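 active means activation above the mean over all tested compounds plus 3 SD, cut at about 30% in these data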;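 further: rise in fluorescence read as greater calcium sensitivity of cardiac thin filaments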
# UCH37 inh: blocks the human deubiquitinase UCH37; AID 588478; actives 0.33% (n = 330,000); Q9Y5K5; purified proteasome/UCH37, Ub-AMC cleavage fluorescence; inhibition, % (concentration not given with the values);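 active means mean inhibition over replicate wells above about 20%, limit read from the data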;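 further: 0% = compound-free wells with enzyme and 100% = wells lacking proteasome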
# Target sequence (Q9Y5K5 whole entry, looked up): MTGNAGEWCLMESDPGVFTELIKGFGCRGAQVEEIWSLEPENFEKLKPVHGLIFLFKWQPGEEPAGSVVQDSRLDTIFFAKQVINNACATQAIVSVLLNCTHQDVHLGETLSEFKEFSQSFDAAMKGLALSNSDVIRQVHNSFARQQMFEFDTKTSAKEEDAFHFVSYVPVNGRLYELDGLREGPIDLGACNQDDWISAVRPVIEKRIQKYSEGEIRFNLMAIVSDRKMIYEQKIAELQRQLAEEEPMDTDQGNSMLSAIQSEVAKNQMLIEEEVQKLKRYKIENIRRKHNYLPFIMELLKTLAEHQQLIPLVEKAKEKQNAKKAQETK
#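 Material: human UCH37 enzyme supplied as purified proteasome complex / Amount: 0.15 nM proteasome as dispensed / Buffer or medium: pH 7.4 Tris-HCl (50 mM) with ovalbumin, ATP-MgCl2, DTT / Times: preincubation 30 min, reaction 25 min, room temperature / Technique: AMC fluorescence from Ub-AMC cleavage, excitation 355 nm, emission 460 nm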
# Efflux pump inh: antifungal efflux pump inhibition, Nile Red retention; actives 0.44% (n = 330,000); inhibition, % at 10 µM; S. cerevisiae Candida pump triplex;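 active means plate passing quality check with inhibition over a set limit, or well fluorescence over plate mean plus 4 SD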;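 further: Nile Red retained in pooled yeast measured as flow cytometry median fluorescence; 0% = buffer negative control and 100% = Enniatin B positive control; higher means more Nile Red kept so more efflux inhibition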
# ARNT Alpha ctr-1: interferes with AlphaScreen signal, flagging false ARNT-TACC3 hits. AID 651705. actives 50% (n = 1,200). shares compounds with ARNT-TACC3 inh. AC50, µM (series often up to 68 µM), without a hit: at the top dose activity change, negative = signal decrease. His-ARNT PASB-GST AlphaScreen artifact counter-screen, luminescence;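 active means every separate test run was called active for a drop in luminescence, with AC50 within twice the top valid dose, actives reach about 71 µM in these data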
# ARNT Alpha ctr-2: produces AlphaScreen artifacts in ARNT-TACC3 counter-screen | shares compounds with ARNT-TACC3 inh | Dual-tagged His-ARNT PASB-GST AlphaScreen artifact counter-screen | AC50, µM | actives 70% (n = 45);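 active means luminescence drop, with half-maximal potency fitted within twice the sample's top valid dose, cut at about 70 µM in these data; inactive means the rest, including signal moving the wrong way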
# Active calls of the source: *; i = inactive; . = not tested or not shown; + = active, no number; ! = a repeat was not active; [ ] = another dose, or the depositor's remark.
SMILES,Mot1-301 SUMO,ARNT-TACC3 inh,Cardiac RTF inh,RTF Ca sens act,UCH37 inh,Efflux pump inh,ARNT Alpha ctr-1,others
COc1ccc(-c2cc(C(=O)NN=Cc3ccc4c(c3)OCO4)c3ccccc3n2)c(OC)c1,.,.,.,.,-15.7,.,.,
Cc1nc2nc(-c3ccccc3)[nH]n2c(=O)c1Cc1ccccc1,0.2,-1.5,3.5,6.8,1.7,-0.1,.,
CC(C)C1Cc2c(sc3ncnc(NN)c23)CO1 (centres undefined),-15.5,61.0*,-8.1,-5.6,2.6,-0.1,16.5µM*,
O=C(Nc1nc(-c2ccccn2)cs1)C1CCCC1,-1.7,58.5*,7.2,-1.5,0.7,0.0,-15.5%,
O=C(Nc1ccccc1)N1CCCCN2[C@H](C1)[C@H](c1ccc(C#CC3CC3)cc1)[C@@H]2CO,.,+,.,.,.,.,-32.2%[38 µM],
COc1ccc(NC(=O)N[C@@H]2CC[C@H](CCn3cc(-c4ccccn4)nn3)O[C@@H]2CO)cc1,.,62.8*,.,.,.,.,50.5µM*,
O=C(Nc1ccc2c(c1)[C@@H]1C[C@@H](CC(=O)N3CCc4ccccc4C3)O[C@H](CO)[C@@H]1O2)c1ccc2c(c1)OCO2,.,14.5,.,.,.,.,.,
O=C1CCN(S(=O)(=O)c2ccc(Cl)cc2)N1,-16.9,-0.5,-9.4,-0.1,2.9,-0.2,.,
COC(=O)C[C@@H]1CC[C@@H](NS(=O)(=O)c2ccc(OC)cc2)[C@H](CO)O1,.,58.1*,.,.,.,.,3.7%[38 µM],
O=C(NCCCn1ccnc1)C(F)(F)C(F)(F)C(=O)NCCCn1ccnc1,9.6,50.6*,-14.1,5.3,3.4,0.1,-18.3%,
NC(=O)c1[nH]cnc1N,11.1,69.4*!,3.3,-3.7,1.0,0.0,-7.1%,
COc1ccc(/C=C2\SC(=O)N(CCCC(=O)Nc3ccc(C(=O)O)cc3)C2=O)cc1OC,0.6,3.8,-0.8,1.5,2.0,3.5,.,
O=c1ccc(-c2ccc(S(=O)(=O)NCc3cccc(Br)c3)s2)n[nH]1,-12.9,3.6,-5.9,-4.2,0.2,0.1,.,
Cc1ccc(C(NC(=O)c2ccccc2)C(Cl)Cl)cc1 (centres undefined),20.4,-3.1,1.3,-0.7,1.2,0.1,.,
Cc1cc(C)nc(NC(=O)/C=C/c2cccs2)c1,8.2,2.9,-4.6,-1.2,6.9,-0.1,.,
COc1ccc(C=NNC(=O)c2ccc(N)cc2)cc1Cn1cc([N+](=O)[O-])cn1,.,.,.,.,6.6,.,.,
O=S(=O)(N[C@H]1CC[C@@H](CCn2cc(-c3ccccn3)nn2)O[C@H]1CO)c1cccc(Cl)c1,.,70.2*,.,.,.,.,31.9µM*,
O=C(CN1C(=O)CCC1=O)Nc1nc(-c2ccccn2)cs1,108.5,59.2*,-6.9,-6.1,4.4,0.4,34.5µM*,
O=C(c1cccc(F)c1)N1C2C=CC(C2)C1(C(F)(F)F)C(F)(F)F (centres undefined),18.6,-4.0,4.9,-3.1,-1.5,0.1,.,
COc1ccccc1OCC(=O)Nn1c(=S)[nH]c2ncccc2c1=O,5.6,-0.8,-1.2,2.4,6.1,-0.1,.,
CCSc1nncn1N=Cc1ccc(OC)c(OC)c1,.,.,.,.,-0.1,.,.,
FC(F)(F)c1cc(-c2nn[nH]n2)cc(C(F)(F)F)c1,.,.,.,.,.,.,.,ARNT Alpha ctr-2=i
Oc1c(Br)cccc1C=NNc1c(F)c(F)c(F)c(F)c1F,.,.,.,.,3.9,.,.,
COc1ccc(NCC(=O)NN=C/C=C/c2ccccc2[N+](=O)[O-])cc1,.,.,.,.,5.7,.,.,
COc1cccc(C(=O)Oc2c(CN3CCOCC3)cc(Cl)c3cccnc23)c1,-4.7,77.5*,-8.0,2.1,3.8,-0.1,57.8µM*,
SMILES,Mot1-301 SUMO,ARNT-TACC3 inh,Cardiac RTF inh,RTF Ca sens act,UCH37 inh,Efflux pump inh,ARNT Alpha ctr-1,others
COc1ccc(-c2cc(C(=O)OC3CCOC3=O)c3ccccc3n2)cc1 (centres undefined),-15.0,-8.1,-1.4,-1.6,-129.1,-0.1,.,
C=CCn1c(=O)c2ccccc2n2c(SCC(=O)Nc3sc(C(=O)N(CC)CC)c(C)c3C(=O)OCC)nnc12,.,-3.1,-29.1,11.0,4.3,-0.4,.,
CC1(C)Cc2c(sc3nc4n(-c5ccccc5)c(=O)c(CCC(=O)O)nn4c(=O)c23)CO1,-16.4,57.4*,-1.7,-3.4,8.3,0.0,-8.2%,
CC(=NNC(=O)c1n[nH]c2c1CCC2)c1ccco1,.,.,.,.,2.6,.,.,
CCOC(=O)C(=NNc1ccccc1)Sc1nnc(CCc2ccccc2)n1-c1ccccc1,.,.,.,.,3.6,.,.,
CC(=O)NC(c1ccco1)c1cc(F)c2cccnc2c1O (centres undefined),-1.3,57.5*,-17.1,0.6,-1.5,-0.1,45.4µM*,
CC(C)(C)c1ccc(OCCNC(=O)c2ncn[nH]2)cc1,116.2,76.8*,-6.6,-5.3,0.1,-0.1,-15.6%,
Oc1ccc(CNC2Cc3ccccc3C2)c2cccnc12,.,.,.,.,.,.,2.41µM*,
Oc1c(I)cc(I)c2cccnc12,.,54.8*,13.2,-7.0,3.0,-0.1,49.5µM*,
COc1ccc(NN=C(C(C)=O)N2CCCc3ccccc32)cc1,.,.,.,.,3.3,.,.,
CCOc1cccc2sc(N(CCN(CC)CC)C(=O)c3cccc([N+](=O)[O-])c3)nc12,-18.7,1.3,-3.4,-1.8,1.6,-0.1,.,
CC(C)COCc1ccc(O)c2ncccc12,14.1,67.1*,-1.5,-1.6,-0.8,0.0,17.6µM*,
O=C(O)c1ncn(Cc2ccccc2)c1C(=O)O,-22.0,61.6*,-1.3,1.8,1.4,0.7,-22.5%,
COc1ccc(C=NNC(=O)c2ccccc2NS(=O)(=O)c2cccs2)cc1O,-10.3,3.8,-2.8,-3.1,2.4,0.0,.,
CC(NC(=O)c1ccccc1)c1nnc(SCc2nc3ccccc3c(=O)[nH]2)n1C (centres undefined),-17.7,.,-13.1,-1.7,3.1,-0.1,.,
COc1cc(CNCc2ccccn2)ccc1OCc1cccc(Cl)c1,8.1,53.2*,2.5,4.7,1.7,0.1,-30.9%,
FC(F)(F)c1cnc(C(c2ccccn2)c2ncn[nH]2)c(Cl)c1 (centres undefined),-4.0,62.0*,3.2,-5.6,0.5,0.2,58.1µM*,
Cc1cc(C)c(OCCCn2ccnc2)c(C)c1,-15.6,0.0,-11.4,4.7,4.3,0.0,.,
COc1ccc(/C=C2\SC(=S)N(C(Cc3ccccc3)C(=O)O)C2=O)cc1 (centres undefined),.,1.7,0.9,-4.8,7.7,.,.,
CCOc1cc(C=Nn2c(C)nc3sc(C)c(C)c3c2=O)ccc1O,.,.,.,.,7.7,.,.,
CCOC(=O)CC(=NNc1ncnc2ccccc12)c1ccccc1,.,.,.,.,6.0,.,.,
COc1cc(CNCc2ccccn2)ccc1OCc1ccc(Cl)cc1,24.6,52.7*,3.0,6.4,5.9,0.2,-30.0%,
CCCCC(=O)NC(c1ccc(N(C)C)cc1)c1ccc2cccnc2c1O (centres undefined),12.6,60.3*,-10.8,0.6,.,-0.2,11.4µM*,
CC(C)c1ccc(C=c2sc3nc(-c4ccncc4)nn3c2=O)cc1,.,.,.,.,-2.3,.,.,
